How the values were obtained:
[1] = target: T1, Large neutral amino acids transporter small subunit 1 (Homo sapiens, UniProt Q01650); assay: Inhibition of human LAT1 expressed in HEK293-T-Rex cells assessed as inhibition of [3H]-gabapentin uptake by scintillation counting cis-inhibition assay relative to BCH inhibition (RV = 100%); assay type: cell-based
[2] = target: T1, Large neutral amino acids transporter small subunit 1; assay: Inhibition of human LAT1 expressed in HEK293-T-Rex cells assessed as inhibition of [3H]-gabapentin uptake at 200 uM by scintillation counting cis-inhibition assay; assay type: cell-based
Summary of the method: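 HEK cells overexpressing human LAT1; test compound at 200 μM added during [3H]-gabapentin uptake (cis-inhibition). Reported as % inhibition relative to background signal without test compound; cell data at least in triplicate.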

T1 sequence (Q01650 whole entry): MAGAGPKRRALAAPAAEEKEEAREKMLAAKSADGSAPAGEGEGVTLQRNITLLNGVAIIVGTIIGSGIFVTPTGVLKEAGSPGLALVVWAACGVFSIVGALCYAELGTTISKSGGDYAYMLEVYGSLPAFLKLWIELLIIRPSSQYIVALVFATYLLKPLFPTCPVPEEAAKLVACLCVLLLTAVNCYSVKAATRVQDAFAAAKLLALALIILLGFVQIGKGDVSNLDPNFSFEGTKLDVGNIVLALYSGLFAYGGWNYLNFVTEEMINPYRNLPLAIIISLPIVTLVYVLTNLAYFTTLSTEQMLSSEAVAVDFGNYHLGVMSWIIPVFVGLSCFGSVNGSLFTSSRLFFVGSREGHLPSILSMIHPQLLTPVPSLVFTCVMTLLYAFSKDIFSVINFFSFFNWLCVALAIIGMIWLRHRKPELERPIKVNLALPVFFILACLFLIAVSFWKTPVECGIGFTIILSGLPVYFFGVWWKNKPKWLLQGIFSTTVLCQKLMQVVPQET

IC50 [1] [µM] | inhibition [2] [%] | Compound
> 200 | – | CC(C)C[C@H](N)C(N)=O
> 200 | – | CONC(=O)[C@@H](N)CC(C)C
180 | – | CSCC[C@H](N)C(=O)O [METHIONINE]
87 | – | CC(C)C[C@H](N)C(=O)O [LEUCINE]
> 200 | – | CSCC[C@H](N)C(=O)NO
– | 35 | N[C@@H](Cc1c[nH]c2ccccc12)C(=O)NO
> 200 | 50 | CC(C)C[C@H](N)C(=O)NO
> 200 | 38 | NCC(=O)NO
> 200 | 33 | NCC(=O)O [GLYCINE]
150 | – | CC[C@H](C)[C@H](N)C(=O)O [ISOLEUCINE]
– | 15 | CS(=O)(=O)NC(=O)[C@@H](N)Cc1ccccc1
– | 12 | CS(=O)(=O)NC(=O)[C@@H](N)Cc1ccc(O)cc1
> 200 | – | CC[C@H](C)[C@H](N)C(=O)NO
– | 39 | N[C@@H](Cc1ccc(O)cc1)C(=O)NO

Compound | IC50 [1] [µM] | inhibition [2] [%]
N[C@@H](Cc1ccccc1)c1nnn[nH]1 | – | 11

Reference: ChEMBL document CHEMBL4715761, “LAT1 activity of carboxylic acid bioisosteres: Evaluation of hydroxamic acids as substrates” (Bioorg Med Chem Lett, 2016)
